{"source": "paper PMC10782576", "about": "(ACS infectious diseases, 2019)", "key": {"Trichomonas vaginalis": {"test_system": "Trichomonas vaginalis", "assay": "imaging-based T. vaginalis viability assay", "type": "cell-based", "details": "for effect of oxygen level on antitrichomonal activity: aerobic, microaerophilic and anaerobic atmospheres compared; for EC50: Trichomonas vaginalis; for extent of elimination of trichomonads: strict anaerobic atmosphere; for EC50 T. vaginalis: imaging assay, 17 h incubation, microaerophilic unless specified"}, "[1]": {"test_system": "NIH/3T3 mouse fibroblast cells", "assay": "mammalian cell cytotoxicity counter screen, NIH/3T3", "type": "cell-based", "details": "read-out: EC50 3T3 Mouse Fibroblast; NIH/3T3 cytotoxicity", "summary_of_the_method": "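NIH/3T3 mouse fibroblasts were maintained in DMEM with 5% FetalClone III. Viability was read by MTT or by a Calcein AM/Hoechst 33342 live-cell-area imaging assay. For imaging, a DMSO stock (40 μM Calcein AM, 160 μM Hoechst) was diluted 1:5 in PBS and added. After 30 min, Hoechst-stained nuclei were imaged and cells were scored live or dead by green fluorescence.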"}, "[2]": {"test_system": "Ect1/E6E7 normal-type human ectocervical cells", "assay": "mammalian cell cytotoxicity counter screen, Ect1/E6E7", "type": "cell-based", "details": "for EC50: read-out: EC50 Ect1 Normal Cervical, Ect1/E6E7 cytotoxicity; for Selectivity Index SIEct1: (EC50 for Ect1 cells)/(EC50 for T. vaginalis)"}, "[3]": {"test_system": "Lactobacillus acidophilus", "assay": "Lactobacillus acidophilus viability assay", "type": "cell-based", "details": "for effect on growth and viability of L. acidophilus: anaerobic conditions, at the concentrations tested (Figure 8); for EC50: read-out: EC50 L. acidophilus, anaerobic, 18 h", "summary_of_the_method": "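Bacteria from MRS agar colonies were suspended in MRS broth, vortexed and dispensed into 96-well plates. Test compound was added in DMSO (0.5% final). Baseline OD 600 nm was read, then plates were incubated 18 h at 37 °C under anaerobic conditions (GasPak EZ Anaerobe sachets). OD 600 nm was read again to determine change from baseline.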"}, "T. vaginalis infection": {"test_system": "T. vaginalis infection", "details": "after a single course of treatment; cited from earlier work"}, "[4]": {"details": "17 h, read-out: EC50 T. vaginalis"}}, "note": "“Also recorded” adds a separate entry of the source. Read-outs that look alike come from different tables or passages of the source."}
{"compound": "C/C=C/C=C/C1C(C)=CC2CC(C)CCC2C1(C)/C(O)=C1\\C(=O)NC(CO)C1=O", "note": "(stereo not drawn) [compound 53, beauversetin]", "values": [{"measurement": "effect of oxygen level on antitrichomonal activity", "setting": "Trichomonas vaginalis", "value": "no statistically significant change in EC50 value"}, {"measurement": "EC50", "setting": "[1]", "value": 35, "unit": "µM"}, {"measurement": "EC50", "setting": "[2]", "value": 35, "unit": "µM"}, {"measurement": "effect on growth and viability of L. acidophilus", "setting": "[3]", "value": "no effect"}, {"measurement": "EC50", "setting": "[3]", "value": "> 50", "unit": "µM"}]}
{"compound": "COC1=CC(=O)c2c(O)c(C)c(CC(C)=O)c(O)c2C1=O", "note": "[compound 2, javanicin]", "values": [{"measurement": "EC50", "setting": "Trichomonas vaginalis; [4]", "value": 1.3, "unit": "µM"}, {"measurement": "Selectivity Index SIEct1", "setting": "[2]", "value": 3.1}]}
{"compound": "COC1=CC(=O)c2c(O)c3c(c(O)c2C1=O)CC(C)(O)OC3", "note": "(stereo not drawn) [compound 1, fusarubin]", "values": [{"measurement": "EC50", "setting": "Trichomonas vaginalis; [4]", "value": 2.5, "unit": "µM"}, {"measurement": "effect of oxygen level on antitrichomonal activity", "setting": "Trichomonas vaginalis", "value": "decreased as oxygen was introduced"}, {"measurement": "extent of elimination of trichomonads", "setting": "Trichomonas vaginalis", "value": "partial elimination"}, {"measurement": "Selectivity Index SIEct1", "setting": "[2]", "value": 30}]}
{"compound": "O=C1C(O)=C([C@H]2CC[C@H](c3ccc(Cl)cc3)CC2)C(=O)c2ccccc21", "note": "[compound 37, atovaquone, reference compound]", "values": [{"measurement": "Selectivity Index SIEct1", "setting": "[2]", "value": "< 0.1"}]}
{"compound": "COC(=O)[C@@]12Oc3cc4c(c(O)c3C(=O)C1=C(O)CC[C@@H]2O)[C@@H]1C=C[C@@]2(C4)C(=O)c3cc(C)cc(O)c3C(O)=C2C1=O", "note": "[compound 46, xanthoquinodin A1]", "values": [{"measurement": "EC50", "setting": "Trichomonas vaginalis; read-out: average EC50 against T. vaginalis", "value": 3, "unit": "µM"}, {"measurement": "effect of oxygen level on antitrichomonal activity", "setting": "Trichomonas vaginalis", "value": "maintained consistent potency"}, {"measurement": "Selectivity Index SIEct1", "setting": "[2]", "value": "~ 20"}, {"measurement": "effect on growth and viability of L. acidophilus", "setting": "[3]", "value": "near equipotent activity against T. vaginalis and L. acidophilus; also recorded: significant inhibition"}]}
{"compound": "C/C=C/[C@@H]1C=C[C@@H]2C[C@H](C)CC[C@H]2[C@]1(C)/C(O)=C1/C(=O)[C@@H](CO)N(C)C1=O", "note": "[compound 49, 5’-epiequisetin]", "values": [{"measurement": "EC50 T. vaginalis", "setting": "Trichomonas vaginalis", "value": "Inactive"}]}
{"compound": "C/C=C/C=C/[C@H]1C(C)=C[C@H]2C[C@@H](C)CC[C@@H]2[C@@]1(C)/C(O)=C1/C(=O)N[C@@H](CO)C1=O", "note": "[compound 54, 5’-epibeauversetin]", "values": [{"measurement": "EC50 T. vaginalis", "setting": "Trichomonas vaginalis", "value": "Inactive"}]}
{"compound": "COC1=CC(=O)c2c(O)ccc(O)c2C1=O", "note": "[compound 9, 2-Methoxynaphthazarin]", "values": [{"measurement": "effect of oxygen level on antitrichomonal activity", "setting": "Trichomonas vaginalis", "value": "decreased as oxygen was introduced"}, {"measurement": "extent of elimination of trichomonads", "setting": "Trichomonas vaginalis", "value": "complete elimination"}]}
{"compound": "CC1=C[C@H]2C[C@@H](C)CC[C@@H]2[C@@](C)(/C(O)=C2\\C(=O)[C@H](CO)N(C)C2=O)[C@H]1/C=C/C=C/C[C@@H](C)O", "note": "[compound 52, 5’-epipyrrolocin A]", "values": [{"measurement": "EC50 T. vaginalis", "setting": "Trichomonas vaginalis", "value": "Inactive"}]}
{"compound": "phomasetin [compound 55]", "values": [{"measurement": "EC50", "setting": "[1]", "value": 10, "unit": "µM"}, {"measurement": "EC50", "setting": "[2]", "value": 7, "unit": "µM"}, {"measurement": "EC50", "setting": "[3]", "value": "> 50", "unit": "µM"}]}
{"compound": "C/C=C/[C@@H]1C=C[C@@H]2C[C@H](C)CC[C@H]2[C@]1(C)/C(O)=C1/C(=O)N[C@@H](CO)C1=O", "note": "[compound 50, trichosetin]", "values": [{"measurement": "EC50", "setting": "[1]", "value": 30, "unit": "µM"}, {"measurement": "EC50", "setting": "[2]", "value": 34, "unit": "µM"}, {"measurement": "EC50", "setting": "[3]", "value": "> 50", "unit": "µM"}]}
{"compound": "equisetin [compound 48]", "values": [{"measurement": "EC50", "setting": "[1]", "value": 100, "unit": "µM"}, {"measurement": "EC50", "setting": "[2]", "value": 35, "unit": "µM"}, {"measurement": "toxicity to / inhibition of L. acidophilus", "setting": "[3]; at concentrations up to 50 μM", "value": "non-toxic"}, {"measurement": "EC50", "setting": "[3]", "value": "> 50", "unit": "µM"}]}
{"compound": "CCS(=O)(=O)CCn1c([N+](=O)[O-])cnc1C", "note": "[tinidazole]", "values": [{"measurement": "patients cleared of the infection", "setting": "T. vaginalis infection", "value": "> 90", "unit": "%"}]}
{"compound": "pyrrolocin A [compound 51]", "values": [{"measurement": "EC50", "setting": "[1]", "value": 6, "unit": "µM"}, {"measurement": "EC50", "setting": "[2]", "value": 10, "unit": "µM"}, {"measurement": "EC50", "setting": "[3]", "value": "> 50", "unit": "µM"}]}
{"compound": "Cc1ncc([N+](=O)[O-])n1CCO", "note": "[metronidazole, reference compound]", "values": [{"measurement": "effect of oxygen level on antitrichomonal activity", "setting": "Trichomonas vaginalis", "value": "maintained consistent potency"}, {"measurement": "patients cleared of the infection", "setting": "T. vaginalis infection", "value": "> 90", "unit": "%"}, {"measurement": "effect on growth and viability of L. acidophilus", "setting": "[3]", "value": "no inhibition"}]}
{"compound": "C/C=C/C=C/[C@H]1C(C)=C[C@H]2C[C@@H](C)CC[C@@H]2[C@@]1(C)/C(O)=C1\\C(=O)[C@H](CO)N(C)C1=O", "note": "[compound 56, 5’-epiphomasetin]", "values": [{"measurement": "EC50 T. vaginalis", "setting": "Trichomonas vaginalis", "value": "Inactive"}]}
